Four compounds from ChEMBL document CHEMBL5712901, “DOT1L inhibition blocks multiple myeloma cell proliferation by suppressing IRF4-MYC signaling” (2019) can be followed below.

Molecules are shown by their SMILES. Calls of active or inactive are those of the source. The calls are words filed in the database; no cut-off is given here.

What all share (format): functional, cell-based
Holding throughout (conditions): time <= 14.0 day

In one test the test system is RPMI-8226. Kind of test: Antiproliferative activity against human RPMI-8226 cells treated upto 14 days with replacement of fresh medium containing drug every 3 to 4 days by cell counting kit-8 method. In a few lines:
(§1)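 Screen of histone methylation modifier inhibitors in 6-well plates at 3 × 10^4 to 1 × 10^5 cells/well. Drug at 1 μM or DMSO for up to 14 days, with medium and drug refreshed every 3-4 days. CCK-8 read on days 3-4 and 11-14. Values normalized to DMSO; mean of 5 replications ± SEM; unpaired two-sided t-test.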
A general note: Formazan colour is commonly taken as a measure of viable cells.

In the next test the test system is U-266. Kind of test: Antiproliferative activity against human […] cells treated upto 14 days with replacement of fresh medium containing drug every 3 to 4 days by cell counting kit-8 method. The gist of the method: as §1
The next test concerns KMS-12-BM. Kind of test: Antiproliferative activity against human KMS-12-BM cells treated upto 14 days with replacement of fresh medium containing drug every 3 to 4 days by cell counting kit-8 method. In a few lines:
(§2)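 Screen of histone methylation modifier inhibitors: myeloma cells seeded at 3 × 10^4 to 1 × 10^5 cells/well, exposed to 1 μM inhibitor or DMSO for up to 14 days. Viability read by CCK-8 absorbance at early (days 3-4) and late (days 11-14) time points, normalized to DMSO; means of 5 replications, SEM, unpaired two-sided t-test.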

The test system of the next test is MM1.S. The experiment in a line: Antiproliferative activity against human MM1.S cells treated upto 14 days with replacement of fresh medium containing drug every 3 to 4 days by cell counting kit-8 method. The gist of the method: as §2
Another test has as its system KMS-12-PE. Kind of test: Antiproliferative activity against human KMS-12-PE cells treated upto 14 days with replacement of fresh medium containing drug every 3 to 4 days by cell counting kit-8 method. In a few lines:
as §1

Take `O=C(O)c1ccc(CN2CCC(CN[C@@H]3C[C@H]3c3ccccc3)CC2)cc1`: the result with RPMI-8226 and in the test on U-266 was inactive. `N[C@@H]1C[C@H]1c1cc(F)cc(F)c1OCc1ccccc1`: the result in the test on KMS-12-BM and in the test with MM1.S was inactive. On to `COc1cc2c(NC3CCN(C(C)C)CC3)nc(C3CCCCC3)nc2cc1OCCCN1CCCC1`, for which, in the test on KMS-12-PE, the result was inactive. Still for that read-out and setting: in the case of `CC[C@H](C)n1cc(C)c2c(C(=O)NCc3c(C)cc(C)[nH]c3=O)cc(-c3ccc(N4CCNCC4)nc3)cc21` it was “inactive”.
